Reference: ChEMBL document CHEMBL4385612, “Novel 15-Lipoxygenase-1 Inhibitor Protects Macrophages from Lipopolysaccharide-Induced Cytotoxicity” (J Med Chem, 2019)
The source made the active and inactive calls. The rule behind the calls is not given here.

How the values were obtained:
[1] = biological target: T1, Polyunsaturated fatty acid lipoxygenase ALOX15 (Homo sapiens, UniProt P16050); test: Inhibition of human recombinant N-terminal His6-tagged 15-LOX1 expressed in Escherichia coli BL21(DE3) using linoleic acid as substrate preincubated for 10 mins followed by substrate addition by UV absorption analysis
T1 sequence (P16050 whole entry): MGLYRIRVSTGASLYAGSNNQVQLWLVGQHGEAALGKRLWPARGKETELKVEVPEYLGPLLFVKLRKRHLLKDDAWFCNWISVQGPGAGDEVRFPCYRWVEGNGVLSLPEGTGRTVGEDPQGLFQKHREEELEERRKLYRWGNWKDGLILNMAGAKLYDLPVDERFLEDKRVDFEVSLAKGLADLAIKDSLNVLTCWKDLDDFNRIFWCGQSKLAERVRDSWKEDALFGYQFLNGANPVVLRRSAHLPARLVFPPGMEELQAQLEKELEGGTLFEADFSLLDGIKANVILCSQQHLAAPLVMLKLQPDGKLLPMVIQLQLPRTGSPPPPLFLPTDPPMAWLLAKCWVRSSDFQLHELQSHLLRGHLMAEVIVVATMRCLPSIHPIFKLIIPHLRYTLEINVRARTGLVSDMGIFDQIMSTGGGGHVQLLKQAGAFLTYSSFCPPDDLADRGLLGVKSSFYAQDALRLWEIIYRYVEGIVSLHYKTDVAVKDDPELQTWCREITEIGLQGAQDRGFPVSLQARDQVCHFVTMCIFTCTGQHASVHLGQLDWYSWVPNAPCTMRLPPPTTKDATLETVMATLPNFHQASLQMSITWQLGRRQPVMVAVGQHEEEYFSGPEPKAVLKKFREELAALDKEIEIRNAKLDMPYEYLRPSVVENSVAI

RAW264.7 [2] = test: Inhibition of LPS/IFNgamma-stimulated lipid peroxidation in mouse RAW264.7 cells at 5 uM after 24 hrs by BODIPY 581/591 C11-staining based FACS assay; format: functional, cell-based
How it was run: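 RAW 264.7 cells, 10 × 10^6 per well, incubated overnight. Then LPS/IFNγ (10 ng/mL each) for 24 h with or without inhibitor at 5 μM. Unstimulated cells served as control. Stained with BODIPY 581/591 C11 for 30 min at 37 °C. Red-to-green fluorescence shift measured by flow cytometry, 488 nm excitation. n = 3, mean ± SEM.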

RAW264.7 [3] = test: Protection against LPS-induced cell death in mouse RAW264.7 cells assessed as increase in cell viability at 5 uM measured after 48 hrs by MTS assay relative to control; format: functional
How it was run: (§1)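 RAW 264.7 cells seeded at 5000 per well. Given 100 μg/mL LPS together with compound (0.2, 1, 5 μM) for 48 h. Viability measured by MTS: reagent for 2 h at 37 °C, absorbance at 490 nm. Compared with LPS-only control. n = 3–13, mean ± SEM.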

[4] = Stability in pH 7.4 2-betamercaptoethanol at 25 to 50 uM by UV-spectra analysis; format: physicochemical; details: buffer, pH 7.4, 50 µM
How it was run: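 UV spectrum of compound recorded during incubation with 2-mercaptoethanol at pH 7.4, to follow thiol conjugate addition to the α,β-unsaturated amide.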

RAW264.7 [5] = test: Protection against LPS-induced cell death in mouse RAW264.7 cells assessed as increase in cell viability measured after 48 hrs by MTS assay; format: functional, cell-based; how it was run: as §1
[6] = biological target: T2, Polyunsaturated fatty acid lipoxygenase ALOX15 (Mus musculus) (UniProt P39654); test: Inhibition of 15-LOX1 in LPS/IFNgamma-stimulated mouse RAW264.7 cells assessed as reduction in nitric oxide production preincubated for 20 hrs followed by LPS/IFNgamma stimulation and measured after 4 hrs by colorimetric method; format: cell-based
T2 sequence (whole entry): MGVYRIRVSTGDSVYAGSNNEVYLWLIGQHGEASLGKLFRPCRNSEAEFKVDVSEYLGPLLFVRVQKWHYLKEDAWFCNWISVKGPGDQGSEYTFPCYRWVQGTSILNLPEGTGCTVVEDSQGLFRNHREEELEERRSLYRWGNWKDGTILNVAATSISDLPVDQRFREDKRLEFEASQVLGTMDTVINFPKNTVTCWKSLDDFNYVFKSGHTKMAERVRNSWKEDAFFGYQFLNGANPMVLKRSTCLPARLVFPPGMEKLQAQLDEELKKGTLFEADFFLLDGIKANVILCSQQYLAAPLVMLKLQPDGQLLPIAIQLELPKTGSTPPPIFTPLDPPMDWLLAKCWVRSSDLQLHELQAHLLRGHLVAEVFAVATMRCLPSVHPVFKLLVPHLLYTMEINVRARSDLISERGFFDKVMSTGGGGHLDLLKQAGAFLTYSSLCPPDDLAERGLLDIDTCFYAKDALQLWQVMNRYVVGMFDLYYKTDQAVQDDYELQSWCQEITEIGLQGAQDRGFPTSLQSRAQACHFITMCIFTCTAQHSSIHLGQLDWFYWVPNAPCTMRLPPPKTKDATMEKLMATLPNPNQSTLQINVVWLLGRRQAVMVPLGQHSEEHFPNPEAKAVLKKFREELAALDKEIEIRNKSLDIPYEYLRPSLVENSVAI
How it was run: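 RAW 264.7 cells stimulated with LPS and IFNγ (10 ng/mL each). Figure legend: compound added at 0.2, 1 and 5 μM for 20 h, then LPS/IFNγ for a further 4 h. Methods describe 2 × 10^6 cells per well and a 24 h incubation at 5 μM. Total nitrate/nitrite measured with a colorimetric kit. Stimulated control set to 100%. n = 3, mean ± SEM.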

[7] = biological target: T2, Polyunsaturated fatty acid lipoxygenase ALOX15 (Mus musculus); test: Inhibition of 15LOX1 in LPS/IFNgamma-stimulated mouse RAW264.7 cells assessed as down regulation of iNOS gene expression at 5 uM preincubated for 20 hrs followed by LPS/IFNgamma stimulation and measured after 4 hrs by RT-PCR analysis relative to control; format: cell-based
How it was run: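 RAW 264.7 cells pretreated with compound (0.2, 1, 5 μM) for 20 h, then stimulated with LPS/IFNγ (10 ng/mL each) for 4 h in its presence. Total RNA isolated and integrity checked by 28S/18S ratio. RNA reverse-transcribed, and 10 ng cDNA used per real-time PCR. iNOS expression calculated by 2^–ΔΔCt and normalised to the stimulated positive control. n = 3–4, mean ± SEM.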

[8] = biological target: T2, Polyunsaturated fatty acid lipoxygenase ALOX15 (Mus musculus); test: Inhibition of 15LOX1 in mouse RAW blue cells assessed as suppression of LPS/IFNgamma-stimulated NFkappaB activation by measuring reduction in SEAP release at 0.2 to 5 uM preincubated for 20 hrs followed by LPS/IFNgamma-stimulation and measured after 4 hrs by quanti blue reagent-based reporter gene assay; format: cell-based
How it was run: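 RAW-Blue cells (RAW 264.7 carrying an NF-κB–SEAP reporter, kept with 200 μg/mL Zeocin) seeded at 10 × 10^4 per well the day before. Pretreated with compound (0.2, 1, 5 μM) for 20 h, then LPS and IFNγ (10 ng/mL each) added for 4 h. Secreted SEAP read with QuantiBlue after 2 h at 37 °C, absorbance 635–655 nm. n = 8–16, mean ± SEM.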

[9] = biological target: T2, Polyunsaturated fatty acid lipoxygenase ALOX15 (Mus musculus); test: Inhibition of N144 probe binding to 15-LOX in mouse RAW264.7 cells measured after 2 mins by HRP-coupled Western blot analysis; format: cell-based
How it was run: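 Lysates of inhibitor-treated and untreated RAW 264.7 cells exposed to covalent alkene probe N144 for 2 min. Probe then biotinylated by oxidative Heck reaction with a biotinylated phenylboronic acid and detected on blots with streptavidin–HRP. Blots also probed for 15-LOX-1 and β-actin. Band intensities normalised to β-actin. n = 3 independent experiments, mean ± SEM.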

Q: Which IC50 [1] does the source give for CCCNC(=O)c1c(C(=O)OCC)[nH]c2cc(Cl)ccc12 here?
A: > 20 µM

Q: With c1ccc2c(c1)SCc1c-2[nH]c2ccccc12 as the molecule, how does the inhibition (RAW264.7 [2]) read?
A: Active

Q: With CCOC(=O)c1[nH]c2cc(Cl)ccc2c1C(=O)C[C@@H](C)CCCC(C)C as the molecule, how does the Activity (RAW264.7 [3]) read?
A: Active

Q: For CCCNC(=O)c1[nH]c2cc(Cl)ccc2c1CN(C)C, which IC50 [1] is on record?
A: > 20 µM

Q: Which IC50 [1] does the source give for CCCNC(=O)c1[nH]c2cc(Cl)ccc2c1C(=O)C[C@H](C)CCCC(C)C here?
A: > 20 µM

Q: Which IC50 [1] does the source give for CCCNC(=O)c1[nH]c2cc(Cl)ccc2c1/C=C/C(=O)NCc1ccccc1OC here?
A: > 20 µM

Q: With CCOC(=O)c1[nH]c2cc(Cl)ccc2c1/C=C/C(=O)NCc1ccccc1OC as the molecule, how does the Stability [4] read?
A: Stable

Q: What about the Activity (RAW264.7 [5]) of the same molecule?
A: Dose-dependent effect

Q: And the inhibition [6]?
A: Dose-dependent effect

Q: And the inhibition [7]?
A: 50%

Q: What about the inhibition [8] of the same molecule?
A: Active

Q: What about the inhibition (RAW264.7 [2]) of the same molecule?
A: Active

Q: And the Activity (RAW264.7 [3])?
A: 20%

Q: What about the inhibition [9] of the same molecule?
A: Active

Q: With CCOC(=O)c1[nH]c2cc(Cl)ccc2c1/C=C/C(=O)NCCc1ccccc1 as the molecule, how does the IC50 [1] read?
A: > 20 µM

Q: With O=C(NC1CC1)c1cc2ccc(Cl)cc2[nH]1 as the molecule, how does the IC50 [1] read?
A: > 20 µM

Q: For CCCNC(=O)c1[nH]c2cc(Cl)ccc2c1C(=O)C[C@@H](C)CCCC(C)C, which IC50 [1] is on record?
A: > 20 µM

Q: Which inhibition (RAW264.7 [2]) does the source give for CC(c1cc2ccccc2s1)N(O)C(N)=O (centres undefined) here?
A: Active

Q: What about the Activity (RAW264.7 [3]) of the same molecule?
A: Active
